Laboratory results from article PMC5678849 (Kidney International Reports, 2017).
Where two headings read alike, the source gives them in different places. Marks after values point to notes of the source that are not given here.

Tests used:
[1] = Safety and tolerability, single-dose study; type: in vivo, human (Japanese hemodialysis patients with SHPT)
How it was run: (§1)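 Safety was assessed descriptively from AEs, vital signs, clinical laboratory tests and 12-lead ECGs (centrally analyzed, QTc by Fridericia). Anti-drug antibodies were measured by validated ELISA. Hypocalcemia was defined as cCa < 7.5 mg/dl. Dosing was a single i.v. injection after dialysis (5, 10 or 20 mg), or 2.5 or 5 mg i.v. three times weekly for 4 weeks. Each dose cohort started only after the earlier cohorts met the safety criteria.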

[2] = tested on: BAP, TRACP-5b, FGF23 serum levels; assay: Serum BAP, TRACP-5b and FGF23, multiple-dose study; type: in vivo, human (Japanese hemodialysis patients with SHPT)
How it was run: (§2)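 Blood was drawn before each dialysis, plus serial samples after the day 1 and day 27 injections. Serum iPTH, BAP, TRACP-5b and FGF23 were measured centrally. Data are percent change from baseline, mean ± SD.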

[3] = tested on: serum intact parathyroid hormone (iPTH); assay: Serum iPTH change, multiple-dose study; type: in vivo, human (Japanese hemodialysis patients with SHPT); conditions: mean ± SD; for serum iPTH, percent change 30 minutes after injection / serum iPTH, percent change from baseline on day 3: multiple-dose study; for serum iPTH, percent change 30 minutes after injection: first injection, n = 8
How it was run: as §2

[4] = tested on: serum intact parathyroid hormone (iPTH); assay: Serum iPTH change, single-dose study; type: in vivo, human (Japanese hemodialysis patients with SHPT); conditions: for serum iPTH, mean maximum change from the baseline: mean ± SD, n = 4
How it was run: (§3)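 Japanese hemodialysis patients with SHPT received a single 5, 10 or 20 mg i.v. injection, or placebo, via the venous blood line after dialysis. Active groups had n = 4; placebo was pooled across cohorts. Serum iPTH, albumin-corrected Ca and P were measured by a central laboratory. Data are percent change from baseline over time, with mean maximum change from baseline, reported descriptively as mean ± SD.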

[5] = Plasma etelcalcetide pharmacokinetics, single-dose study; type: in vivo, human (Japanese hemodialysis patients with SHPT); conditions: human, iv
How it was run: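 Japanese hemodialysis patients (≥20 y) with SHPT, iPTH ≥ 300 pg/ml and cCa ≥ 9.0 mg/dl, randomized 2:1 to drug or placebo in cohorts of 6. A single i.v. injection (5, 10 or 20 mg) was given via the venous blood line after dialysis. Plasma drug was measured by LC/MS/MS. Cmax and AUClast (to the last quantifiable point before the next hemodialysis) were derived per subject by noncompartmental analysis and reported as mean ± SD.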

[6] = Safety and tolerability, multiple-dose study; type: in vivo, human (Japanese hemodialysis patients with SHPT)
How it was run: as §1

[7] = cited from earlier work
[8] = Antibodies against etelcalcetide, ELISA; type: in vivo, human (Japanese hemodialysis patients with SHPT); conditions: validated ELISA
[9] = tested on: serum albumin-corrected calcium (cCa); assay: Serum cCa change, single-dose study; type: in vivo, human (Japanese hemodialysis patients with SHPT); conditions: mean ± SD, n = 4
How it was run: as §3

[10] = tested on: serum albumin-corrected calcium (cCa); assay: Serum cCa change, multiple-dose study; type: in vivo, human (Japanese hemodialysis patients with SHPT); conditions: mean ± SD
How it was run: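 Randomized, double-blind, placebo-controlled, 16 centres. Patients: ≥20 y, hemodialysis 3×/week ≥90 days, iPTH ≥ 300 pg/ml, cCa ≥ 9.0 mg/dl, dialysate Ca ≥2.25 mEq/l. Blood taken before each dialysis; follow-up to day 55. Serum cCa measured centrally; percent change from baseline at day 55 or withdrawal.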

[11] = tested on: serum P; assay: Serum phosphorus change; type: in vivo, human (Japanese hemodialysis patients with SHPT); conditions: for serum P, percent change from the baseline at the end of the treatment or withdrawal: mean ± SD
[12] = Plasma etelcalcetide pharmacokinetics, multiple-dose study; type: in vivo, human (Japanese hemodialysis patients with SHPT); conditions: for AUC(0-t) / Cmax: human, plasma, iv; for AUC(0-t): AUClast
How it was run: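 Two cohorts of 11 hemodialysis patients with SHPT, randomized 8:3 to drug or placebo. Plasma drug was measured by LC/MS/MS, with samples taken before each dialysis. Per-subject noncompartmental Cmax and AUClast were compared for the day 1 and day 27 injections. Values are geometric mean (95% CI).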

[13] = 2.5 mg i.v. 3 times weekly for 4 weeks
[14] = 5 mg i.v. 3 times weekly for 4 weeks
[15] = M1, 2.5 mg, n = 7, geometric mean (95% confidence interval)
[16] = M2, 5 mg, n = 8, geometric mean (95% confidence interval)
[17] = 2.5 mg, M1, 2.5 mg i.v. 3 times weekly for 4 weeks, day 1 (first administration), n = 8, mean ± SD
[18] = 5 mg, M2, 5 mg i.v. 3 times weekly for 4 weeks, day 1, n = 8, mean ± SD
[19] = 5 mg, M2, 5 mg i.v. 3 times weekly for 4 weeks, day 27, n = 8, mean ± SD

## CC(=O)N[C@H](CSSC[C@H](N)C(=O)O)C(=O)N[C@H](C)C(=O)N[C@H](CCCNC(=N)N)C(=O)N[C@H](CCCNC(=N)N)C(=O)N[C@H](CCCNC(=N)N)C(=O)N[C@H](C)C(=O)N[C@H](CCCNC(=N)N)C(N)=O [etelcalcetide, Etelcalcetide]
[1]; single i.v. 10 mg, 1 patient of 4 (APTT), considered unrelated to treatment
  patients with AEs: 25.0%
[1]; single i.v. 5, 10 or 20 mg
  hypocalcemia with cCa < 7.5 mg/dl: No patients developed hypocalcemia
[1]; single-dose study, 5, 10 or 20 mg i.v.
  deaths or serious adverse events: No deaths or serious adverse events (AEs) were reported
[2]; day 29
  serum FGF23: tended to decrease
[2]; day 29, etelcalcetide groups
  serum BAP before hemodialysis: remained unchanged
  serum TRACP-5b: a trend toward decreases
[2]; day 55
  serum FGF23: a trend toward a return to baseline levels
[2]; day 55, etelcalcetide groups
  serum BAP before hemodialysis: trends toward decreases
  serum TRACP-5b: a return to baseline
[3]; [13]
  serum iPTH, percent change from the baseline at the end of the study or at study withdrawal: −26.25% ± 26.94%
[3]; [14]
  serum iPTH, percent change from the baseline at the end of the study or at study withdrawal: −45.65% ± 20.06%
[3]; 2.5 mg i.v.
  serum iPTH, percent change 30 minutes after injection: −41.65% ± 19.36%
  serum iPTH, percent change from baseline on day 3: −24.25% ± 13.36%
[3]; 5 mg i.v.
  serum iPTH, percent change 30 minutes after injection: −58.60% ± 6.47%
  serum iPTH, percent change from baseline on day 3: −32.64% ± 18.20%
[4]; single i.v. 5 mg
  serum iPTH, mean maximum change from the baseline: −50.43% ± 12.63%
[4]; single i.v. 10 mg
  serum iPTH, mean maximum change from the baseline: −69.26% ± 11.35%
[4]; single i.v. 20 mg, at 56 hours
  serum iPTH, percent change from the baseline: approximately −30%
[5]; 5 mg
  AUC(0-t): 1110 ± 360 ng·h/mL
  Cmax: 236 ± 89 ng/mL
[5]; 10 mg
  AUC(0-t): 2550 ± 110 ng·h/mL
  Cmax: 589 ± 88 ng/mL
[5]; 20 mg
  AUC(0-t): 5460 ± 680 ng·h/mL
  Cmax: 999 ± 135 ng/mL
[6]; 2.5 mg i.v. 3 times weekly for 4 weeks, 7 patients of 8
  patients with AEs: 87.5%
[6]; 2.5 mg i.v. 3 times weekly, relationship to treatment not ruled out
  serious AE: cardiopulmonary arrest
[6]; 5 mg i.v. 3 times weekly
  serious AE: no serious AE was reported
[6]; 5 mg i.v. 3 times weekly for 4 weeks, 3 patients of 8
  patients with AEs: 37.5%
[6]; multiple-dose study
  deaths: No deaths occurred
[6]; multiple-dose study, 2.5 or 5 mg i.v. 3 times weekly for 4 weeks
  hypocalcemia with serum cCa < 7.5 mg/dl: No patients experienced hypocalcemia
[7]; 3-times-weekly 5- and 10-mg doses for 4 weeks, non-Japanese patients
  tolerability: tolerable
[7]; single i.v. injection at 5 to 60 mg, non-Japanese SHPT patients
  tolerability: tolerable
[7]; single injection of 5 mg, healthy Japanese subjects, ref unpublished data
  tolerability: tolerable
[8]; multiple-dose study
  antietelcalcetide antibodies: No antietelcalcetide antibodies were detected
[8]; single-dose study
  antietelcalcetide antibodies: No antietelcalcetide antibodies were detected
[9]; single i.v. 5 mg
  serum cCa, mean maximum change from the baseline: −7.26% ± 3.48%
[9]; single i.v. 10 mg
  serum cCa, mean maximum change from the baseline: −6.79% ± 5.86%
[9]; single i.v. 20 mg
  serum cCa, mean maximum change from the baseline: −14.26% ± 6.01%
[10]; [13]
  serum cCa, mean percent change from the baseline at the end of the study or at withdrawal: −7.05% ± 4.60%
[10]; [14]
  serum cCa, mean percent change from the baseline at the end of the study or at withdrawal: −12.75% ± 4.88%
[11]; [13]
  serum P, percent change from the baseline at the end of the treatment or withdrawal: −14.68% ± 13.38%
[11]; [14]
  serum P, percent change from the baseline at the end of the treatment or withdrawal: −13.79% ± 18.18%
[11]; single-dose study, from 4 hours to day 4
  serum P versus placebo: remained lower
[12]; [15]
  AUClast ratio day 27/day 1: 3.05 (2.91–3.19) ^c
  Cmax ratio day 27/day 1: 1.18 (0.86–1.62) ^c
[12]; [16]
  AUClast ratio day 27/day 1: 3.20 (2.87–3.57) ^c
  Cmax ratio day 27/day 1: 1.09 (0.90–1.32) ^c
[12]; [17]
  AUC(0-t): 600 ± 133 ng·h/mL
  Cmax: 151 ± 56 ng/mL
[12]; 2.5 mg, M1, 2.5 mg i.v. 3 times weekly for 4 weeks, day 27 (last administration), n = 7, mean ± SD
  AUC(0-t): 1830 ± 380 ng·h/mL
[12]; [18]
  AUC(0-t): 1200 ± 560 ng·h/mL
  Cmax: 315 ± 89 ng/mL
[12]; [19]
  AUC(0-t): 3860 ± 1840 ng·h/mL
  Cmax: 356 ± 143 ng/mL
[12]; multiple-dose study
  Cmax at week 4 relative to the initial dose: ≤ 1.18 times
[12]; multiple-dose study, discussion
  mean AUClast following day 27 injection relative to day 1 injection: approximately 3 times
